{"data": "Published values gathered from unrelated publications", "read-out": "cell growth or viability", "note": "Each line is one published result; the experiments were not run side by side."}
{"Compound": "Cc1nc(Nc2ccc3c(c2)C(C)(C)C(=O)N3C)c2ccccc2n1", "cell line": "H22", "test": "MTT", "endpoint": "IC50", "result": "24.1 µM"}
{"Compound": "O=C(C=Cc1ccccc1)Nc1cccc(-c2ccnc(N3CCOCC3)c2)c1", "cell line": "HeLa", "test": "MTT", "setting": "5 µM", "endpoint": "inhibition", "result": "28.4%"}
{"Compound": "C=C(C)[C@@H]1CC[C@@H](C)C[C@H]1OCc1ccc(OC)cc1", "cell line": "HeLa", "test": "MTT", "setting": "30 µM, 72 h", "endpoint": "inhibition", "result": "54%"}
{"Compound": "O=C(/C=C/c1cccc(F)c1)Nc1cc(-c2ccnc(N3CCC(O)CC3)c2)ccn1", "cell line": "HeLa", "test": "MTT", "setting": "5 µM", "endpoint": "inhibition", "result": "85%"}
{"Compound": "CC1(C)CCC2(CC1)N[C@@H](C(=O)N[C@@H]1CC[C@@H](C(N)=O)OC1)[C@H](c1ccnc(Cl)c1F)[C@]21C(=O)Nc2cc(Cl)ccc21", "cell line": "U2OS", "test": "resazurin", "setting": "72 h", "endpoint": "GI50", "result": "> 1 µM"}
{"Compound": "C[C@@H]1CC[C@@H]([C@](C)(O)CNCc2cccc3ccccc23)[C@H](OCc2ccccc2)C1", "cell line": "HeLa", "test": "MTT", "setting": "30 µM, 72 h", "endpoint": "inhibition", "result": "86.8%"}
{"Compound": "Cc1nc(N(C)c2ccc3c(c2)/C(=C/c2ccccc2Cl)C(=O)N3C)c2ccccc2n1", "cell line": "H22", "test": "MTT", "endpoint": "IC50", "result": "8.98 µM"}
{"Compound": "C[C@@H]1CC[C@@H]([C@](C)(O)Cn2cnc3ccccc32)[C@H](OCc2ccccc2)C1", "cell line": "HeLa", "test": "MTT", "setting": "30 µM, 72 h", "endpoint": "inhibition", "result": "89%"}
{"Compound": "C=CC(=O)NC1CCN(c2ncc3ncnc(Nc4ccc(Oc5ccc6c(c5)ncn6C)c(C)c4)c3n2)CC1", "cell line": "HPAC", "endpoint": "EC50", "result": "0.0351 µM"}
{"Compound": "Cc1cccc(/C=C/C(=O)Nc2cccc(-c3ccnc(N4CCC(O)CC4)c3)c2)c1", "cell line": "HeLa", "test": "MTT", "setting": "5 µM", "endpoint": "inhibition", "result": "54.9%"}
{"Compound": "Cc1nc(Nc2ccc3c(c2)/C(=C/c2ccccc2Cl)C(=O)N3)c2ccccc2n1", "cell line": "H22", "test": "MTT", "endpoint": "IC50", "result": "2.14 µM"}
{"Compound": "O=C(C=Cc1ccccc1)Nc1cc(-c2ccnc(N3CCOCC3)c2)ccn1", "cell line": "HeLa", "test": "MTT", "setting": "5 µM", "endpoint": "inhibition", "result": "74%"}
{"Compound": "C=C(COCc1ccccc1)[C@@H]1CC[C@@H](C)C[C@H]1OCc1ccccc1", "cell line": "HeLa", "test": "MTT", "setting": "10 µM, 72 h", "endpoint": "inhibition", "result": "40.4%"}
{"Compound": "O=C(C=Cc1ccccc1)Nc1cc(-c2ccnc(N3CCC(O)CC3)c2)ccn1", "cell line": "HeLa", "test": "MTT", "setting": "5 µM", "endpoint": "inhibition", "result": "75.2%"}
{"Compound": "COc1ccc(COC[C@@](O)(CNCc2ccc(F)cc2)[C@@H]2CC[C@@H](C)C[C@H]2OCc2ccc(OC)cc2)cc1", "cell line": "HeLa", "test": "MTT", "setting": "10 µM, 72 h", "endpoint": "inhibition", "result": "95%"}
{"Compound": "COc1cc2ncnc(Nc3ccc4c(c3)/C(=C/c3cccc(Cl)c3)C(=O)N4C)c2cc1OC", "cell line": "H22", "test": "MTT", "endpoint": "IC50", "result": "3.84 µM"}
{"Compound": "Cc1cccc(/C=C/C(=O)Nc2cc(-c3ccnc(N4CCC(O)CC4)c3)ccn2)c1", "cell line": "HeLa", "test": "MTT", "setting": "5 µM", "endpoint": "inhibition", "result": "74.2%"}
{"Compound": "C[C@@H]1CC[C@@H]([C@](C)(O)CNCc2cccc(F)c2)[C@H](OCc2ccccc2)C1", "cell line": "HeLa", "test": "MTT", "setting": "10 µM, 72 h", "endpoint": "inhibition", "result": "72.5%"}
{"Compound": "Cc1c(C(=O)O)ccc2c3n(nc12)[C@@H]1[C@H](C3)N(CC2CC2)[C@@]2(C(=O)Nc3cc(Cl)ccc32)[C@H]1c1cccc(Cl)c1F", "cell line": "U2OS", "endpoint": "GI50", "result": "> 0.09 µM"}
